{"source": "ChEMBL document CHEMBL3352599", "about": "“Radiosynthesis and biological evaluation of a novel enoyl-ACP reductase inhibitor for Staphylococcus aureus” (Eur J Med Chem, 2014)", "key": {"[1]": {"experiment": "Mean residence time in Swiss Webster mouse at 10 mg/kg, iv by LC/MS/MS analysis", "format": "ADME, organism-based", "set-up": "dose 10 mg/kg, route intravenous", "conditions": "in vivo", "in_short": "(§1)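 Healthy Swiss Webster mice received a single dose, either 10 mg/kg iv or 40 mg/kg sc. Blood was drawn at 5, 15 and 30 min and 1, 2, 4, 7 and 24 h (n = 3). Each mouse gave two consecutive samples, retro-orbital then cardiac puncture, into EDTA. Plasma was deproteinized with acetonitrile and analysed by LC-MS/MS. Parameters came from noncompartmental analysis. sc bioavailability was calculated after dose normalization.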"}, "Mus musculus [2]": {"system": "Mus musculus", "experiment": "Volume of distribution at steady state in Swiss Webster mouse at 10 mg/kg, iv by LC/MS/MS analysis", "format": "ADME, organism-based", "set-up": "dose 10 mg/kg, route intravenous", "conditions": "in vivo", "in_short": "as §1"}, "[3]": {"experiment": "Half life in Swiss Webster mouse at 10 mg/kg, iv by LC/MS/MS analysis", "format": "ADME, organism-based", "set-up": "dose 10 mg/kg, route intravenous", "conditions": "in vivo", "in_short": "as §1"}, "[4]": {"experiment": "Half life in Swiss Webster mouse at 40 mg/kg, sc by LC/MS/MS analysis", "format": "ADME, organism-based", "set-up": "dose 40 mg/kg, route subcutaneous", "conditions": "in vivo", "in_short": "as §1"}, "[5]": {"experiment": "Tmax in Swiss Webster mouse at 10 mg/kg, iv by LC/MS/MS analysis", "format": "ADME, organism-based", "set-up": "dose 10 mg/kg, route intravenous", "conditions": "in vivo", "in_short": "as §1"}, "Staphylococcus aureus [6]": {"system": "Staphylococcus aureus", "experiment": "Antibacterial activity against methicillin-resistant Staphylococcus aureus BAA1762 infected in Swiss Webster thigh infection model assessed as remaining bacterial burden at 40 mg/kg, sc administered 1 hr post challenge (reference value: 9 log10 CFU)", "conditions": "route subcutaneous"}, "[7]": {"experiment": "Ratio of AUC for Swiss Webster mouse at 10 mg/kg, iv to MIC for methicillin-resistant Staphylococcus aureus BAA1762", "in_short": "(§2)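 Healthy Swiss Webster mice were given a single dose, iv at 10 mg/kg or sc at 40 mg/kg. Blood was taken at 5, 15 and 30 min and 1, 2, 4, 7 and 24 h (n = 3), with EDTA as anticoagulant. Plasma was protein-precipitated with acetonitrile and analysed by LC-MS/MS. AUC0-∞ (h*μg/mL) came from noncompartmental analysis and was divided by MIC (μg/mL).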"}, "Staphylococcus aureus [8]": {"system": "Staphylococcus aureus", "experiment": "Antibacterial activity against methicillin-resistant Staphylococcus aureus BAA1762 infected in Swiss Webster thigh infection model assessed as remaining bacterial burden at 100 mg/kg, sc administered 1 hr post challenge (reference value: 9 log10 CFU)", "conditions": "route subcutaneous"}, "[9]": {"experiment": "AUC (0 to infinity) in Swiss Webster mouse at 40 mg/kg, sc by LC/MS/MS analysis", "format": "ADME, organism-based", "set-up": "time infinity, dose 40 mg/kg, route subcutaneous", "conditions": "plasma", "in_short": "as §1"}, "[10]": {"experiment": "Cmax in Swiss Webster mouse at 40 mg/kg, sc by LC/MS/MS analysis", "format": "ADME, organism-based", "set-up": "dose 40 mg/kg, route subcutaneous", "conditions": "in vivo", "in_short": "as §1"}, "[11]": {"experiment": "Ratio of AUC for Swiss Webster mouse at 40 mg/kg, sc to MIC for methicillin-resistant Staphylococcus aureus BAA1762", "conditions": "route subcutaneous", "in_short": "as §2"}, "Staphylococcus aureus [12]": {"system": "Staphylococcus aureus", "experiment": "Antibacterial activity against Staphylococcus aureus", "format": "functional"}, "[13]": {"experiment": "Cmax in Swiss Webster mouse at 10 mg/kg, iv by LC/MS/MS analysis", "format": "ADME, organism-based", "set-up": "dose 10 mg/kg, route intravenous", "conditions": "in vivo", "in_short": "as §1"}, "Mus musculus [14]": {"system": "Mus musculus", "experiment": "Apparent volume of distribution in Swiss Webster mouse at 10 mg/kg, iv by LC/MS/MS analysis", "format": "ADME, organism-based", "set-up": "dose 10 mg/kg, route intravenous", "conditions": "in vivo", "in_short": "as §1"}, "[15]": {"experiment": "AUC (0 to infinity) in Swiss Webster mouse at 10 mg/kg, iv by LC/MS/MS analysis", "format": "ADME, organism-based", "set-up": "time infinity, dose 10 mg/kg, route intravenous", "conditions": "plasma", "in_short": "as §1"}, "[16]": {"experiment": "Clearance at steady state in Swiss Webster mouse at 10 mg/kg, iv by LC/MS/MS analysis", "format": "ADME, organism-based", "set-up": "dose 10 mg/kg, route intravenous", "conditions": "in vivo", "in_short": "as §1"}, "[17]": {"experiment": "Bioavailability in Swiss Webster mouse at 40 mg/kg, sc by LC/MS/MS analysis", "format": "ADME, organism-based", "conditions": "in vivo", "in_short": "as §1"}, "Staphylococcus aureus [18]": {"system": "Staphylococcus aureus", "experiment": "Antibacterial activity against methicillin-resistant Staphylococcus aureus BAA1762 infected in Swiss Webster systemic infection model assessed as survival rate at 100 mg/kg, sc administered 1 hr post infection on day 0, day 1 and 2 with 24 hrs dosing interval and measured for additional 4 days (reference value: 0%)", "format": "functional", "conditions": "route subcutaneous", "in_short": "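Mice made neutropenic with ip cyclophosphamide (150 mg/kg day −4, 100 mg/kg day −1). MRSA grown in Mueller Hinton broth at 37 °C to mid-log, washed and diluted in BHI, then given ip at 2×10^7 cells. Compound in ethanol/PEG-400/saline (40/20/40) given sc once daily for 3 days. Vehicle-treated infected controls. Survival checked twice daily for 7 days.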"}, "[19]": {"experiment": "Mean residence time in Swiss Webster mouse at 40 mg/kg, sc by LC/MS/MS analysis", "format": "ADME, organism-based", "set-up": "dose 40 mg/kg, route subcutaneous", "conditions": "in vivo", "in_short": "as §1"}}}
{"smiles": "CCCCCCc1ccc(Oc2ccccc2C#N)c(O)c1", "values": [{"measurement": "MRT", "setting": "[1]", "value": 0.65, "unit": "h"}, {"measurement": "Vdss", "setting": "Mus musculus [2]", "value": 475.6, "unit": "mL"}, {"measurement": "half-life", "setting": "[3]", "value": 1.01, "unit": "h"}, {"measurement": "half-life", "setting": "[4]", "value": 6.17, "unit": "h"}, {"measurement": "Tmax", "setting": "[5]", "value": 4.8, "unit": "min"}, {"measurement": "log10 CFU", "setting": "Staphylococcus aureus [6]", "value": 7}, {"measurement": "RatioAUC/MIC", "setting": "[7]", "value": 1.28}, {"measurement": "log10 CFU", "setting": "Staphylococcus aureus [8]", "value": 6}, {"measurement": "AUC(0-inf)", "setting": "[9]", "value": 1770, "unit": "ng·h/mL"}, {"measurement": "Cmax", "setting": "[10]", "value": 280, "unit": "ng/mL"}, {"measurement": "RatioAUC/MIC", "setting": "[11]", "value": 3.54}, {"measurement": "MIC", "setting": "Staphylococcus aureus [12]", "value": 0.5, "unit": "µg/mL"}, {"measurement": "Cmax", "setting": "[13]", "value": 840, "unit": "ng/mL"}, {"measurement": "Vz", "setting": "Mus musculus [14]", "value": 704.1, "unit": "mL"}, {"measurement": "AUC(0-inf)", "setting": "[15]", "value": 640, "unit": "ng·h/mL"}, {"measurement": "clearance", "setting": "[16]", "value": 7.31, "unit": "mL/min"}, {"measurement": "bioavailability", "setting": "[17]", "value": 69, "unit": "%"}, {"measurement": "survival at 100 mg/kg", "setting": "Staphylococcus aureus [18]", "value": 50, "unit": "%"}, {"measurement": "MRT", "setting": "[19]", "value": 6.47, "unit": "h"}]}
